Measured values from ChEMBL document CHEMBL4043283, “Discovery and Preclinical Development of IIIM-290, an Orally Active Potent Cyclin-Dependent Kinase Inhibitor” (J Med Chem, 2018).
In brackets after ≈: the same amount, converted by molar mass. Activity calls are given as the source filed them. The calls are words filed in the database; no cut-off is given here.

Tests used:
[1] = Tmax in BALB/c mouse at 3 mg/kg, po by LC-MS/MS analysis; format: ADME, organism-based; conditions: in vivo
[2] = Intrinsic clearance in rat hepatocytes assessed per million cells at 3 uM after 180 mins by LC-MS/MS analysis; format: ADME, cell-based, Hepatocyte; conditions: read-out: CLH
[3] = Cmax in BALB/c mouse at 1 mg/kg, iv by LC-MS/MS analysis; format: ADME, organism-based; design: dose 1 mg/kg, route intravenous; conditions: in vivo
[4] = Protein binding in human plasma at 3 uM after 5 hrs by equilibrium dialysis method; format: ADME, cell-free; conditions: read-out: PPB (converted)
MCF7 [5] = assay: Growth inhibition of human MCF7 cells after 48 hrs by MTT assay; format: functional; conditions: MCF7, 48 h
Outline: (§1)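 Cancer cell lines sourced from the National Cancer Institute (USA). Cells kept in appropriate growth medium at 37 °C, 95% humidity, 5% CO2. Antiproliferation read by tetrazolium (MTT) assay. GI50 values were determined only for compounds selected after an initial single-concentration screen.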

[6] = biological target: Non-receptor tyrosine-protein kinase TYK2 (Homo sapiens) (UniProt P29597); assay: Inhibition of partial length wild type human Tyk2 expressed in mammalian expression system at 0.5 uM by KINOMEscan method relative to control
Chain of Non-receptor tyrosine-protein kinase TYK2 (Homo sapiens) (P29597 whole entry): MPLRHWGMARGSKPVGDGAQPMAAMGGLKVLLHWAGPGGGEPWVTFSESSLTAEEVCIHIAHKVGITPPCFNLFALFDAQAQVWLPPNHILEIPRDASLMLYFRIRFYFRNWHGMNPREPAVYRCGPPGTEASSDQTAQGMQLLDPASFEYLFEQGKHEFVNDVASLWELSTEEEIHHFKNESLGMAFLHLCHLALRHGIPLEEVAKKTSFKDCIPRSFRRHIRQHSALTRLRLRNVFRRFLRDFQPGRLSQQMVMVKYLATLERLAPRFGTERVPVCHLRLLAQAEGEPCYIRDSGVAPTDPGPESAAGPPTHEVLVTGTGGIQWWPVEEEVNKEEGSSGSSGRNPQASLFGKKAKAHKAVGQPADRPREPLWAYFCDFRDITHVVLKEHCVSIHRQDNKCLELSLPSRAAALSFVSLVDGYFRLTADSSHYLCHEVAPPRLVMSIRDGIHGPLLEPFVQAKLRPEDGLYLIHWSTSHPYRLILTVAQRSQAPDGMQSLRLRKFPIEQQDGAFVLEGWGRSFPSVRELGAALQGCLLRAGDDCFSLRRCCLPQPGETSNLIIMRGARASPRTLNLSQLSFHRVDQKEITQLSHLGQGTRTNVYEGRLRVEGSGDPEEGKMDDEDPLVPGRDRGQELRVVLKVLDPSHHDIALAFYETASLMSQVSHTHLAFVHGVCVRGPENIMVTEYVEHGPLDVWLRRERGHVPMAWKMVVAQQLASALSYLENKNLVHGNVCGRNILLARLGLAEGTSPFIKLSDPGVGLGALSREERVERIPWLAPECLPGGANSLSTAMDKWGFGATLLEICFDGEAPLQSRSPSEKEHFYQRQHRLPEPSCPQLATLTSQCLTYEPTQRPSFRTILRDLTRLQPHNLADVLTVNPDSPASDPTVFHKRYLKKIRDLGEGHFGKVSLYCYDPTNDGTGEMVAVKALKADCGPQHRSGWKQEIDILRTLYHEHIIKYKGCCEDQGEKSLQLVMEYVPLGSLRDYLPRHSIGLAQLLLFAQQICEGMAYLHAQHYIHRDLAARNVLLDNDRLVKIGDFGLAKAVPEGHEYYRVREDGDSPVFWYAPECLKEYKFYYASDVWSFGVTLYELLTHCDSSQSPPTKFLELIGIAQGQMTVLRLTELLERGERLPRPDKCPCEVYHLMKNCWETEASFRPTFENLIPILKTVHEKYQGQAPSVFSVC
Outline: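 Competition binding screen (KINOMEscan) at 0.5 μM; primary binding read out as % of control, lower values indicating stronger interaction.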

[7] = test system: alpha-1 acid glycoprotein; assay: Binding affinity to alpha-1 acid glycoprotein (unknown origin); format: ADME; conditions: human, read-out: PB (converted)
[8] = biological target: CDK9/cyclin T1 (Homo sapiens) (UniProt O60563+P50750); assay: Inhibition of CDK9/cyclin T1 (unknown origin) at 0.5 uM using YSPTSPSYSPTSPSYSPTSPKKK as substrate after 30 mins in presence of [33P]-gamma-ATP by filter binding assay relative to control; format: protein-complex assay
[9] = Pancreas to plasma partition coefficient, Kp of the compound in Sprague-Dawley rat at 30 mg/kg, po measured at 1 hr; format: ADME, organism-based; conditions: pancreas and plasma
[10] = Thermodynamic equilibrium solubility of compound in PBS at pH 7.4 after 5 hrs by shake flask method; format: physicochemical; conditions: read-out: Therm_solubility
[11] = Half life in monkey hepatocytes at 3 uM after 180 mins by LC-MS/MS analysis; format: ADME, cell-based, Macaca mulatta, Hepatocyte; conditions: rhesus monkey
[12] = Chemical stability of compound in phosphate buffered saline at pH 6.8 assessed as parent compound remaining at 120 ug/ml after 24 hrs by HPLC method; format: physicochemical; conditions: read-out: Stability
Liver [13] = assay: Intrinsic clearance in mouse liver S9 fraction assessed per mg of protein preincubated for 5 mins followed by NADPH addition measured after 30 mins by LC-MS/MS analysis; format: ADME, tissue-based; conditions: s9, 0.5 h
[14] = Tmax in Sprague-Dawley rat at 10 mg/kg, po by LC-MS/MS analysis; format: ADME, organism-based; conditions: in vivo
[15] = Half life in monkey liver microsomes at 100 uM after 30 mins by LC-MS/MS analysis; format: ADME, Macaca mulatta, microsome; conditions: rhesus monkey
Outline: (§2)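 Parent loss followed over time to give half-life, with NADPH as cofactor for microsomal phase I metabolism.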

Lung = assay: Drug uptake in BALB/c mouse lung at 30 mg/kg, po after 8 hrs; format: ADME, organism-based; conditions: in vivo
[16] = Tmax in Sprague-Dawley rat at 3 mg/kg, po by LC-MS/MS analysis; format: ADME, organism-based; conditions: in vivo
[17] = Half life in rat liver microsomes at 100 uM after 30 mins by LC-MS/MS analysis; format: ADME, microsome; outline: as §2
A549 = assay: Growth inhibition of human A549 cells after 48 hrs by MTT assay; format: functional; conditions: A549, 48 h; outline: as §1
[18] = Growth inhibition of human HEK293 cells after 48 hrs by MTT assay; format: cell-based
MIA PaCa-2 [19] = assay: Antitumor activity against human MIAPaCa2 cells xenografted in CD1 nude mouse assessed as tumor growth inhibition at 50 mg/kg, po qd administered on day 10 to 25 post tumor inoculation relative to control; format: functional; conditions: MIA PaCa-2, po, 240 h, read-out: TGI
Cytochrome P450 1A2 = Cytochrome P450 1A2 (Homo sapiens, UniProt P05177); assay: Inhibition of human CYP1A2 using fluorogenic substrate preincubated with co-factor for 10 mins followed by enzyme-substrate addition by fluorometric method; format: ADME
Chain of Cytochrome P450 1A2 (P05177 whole entry): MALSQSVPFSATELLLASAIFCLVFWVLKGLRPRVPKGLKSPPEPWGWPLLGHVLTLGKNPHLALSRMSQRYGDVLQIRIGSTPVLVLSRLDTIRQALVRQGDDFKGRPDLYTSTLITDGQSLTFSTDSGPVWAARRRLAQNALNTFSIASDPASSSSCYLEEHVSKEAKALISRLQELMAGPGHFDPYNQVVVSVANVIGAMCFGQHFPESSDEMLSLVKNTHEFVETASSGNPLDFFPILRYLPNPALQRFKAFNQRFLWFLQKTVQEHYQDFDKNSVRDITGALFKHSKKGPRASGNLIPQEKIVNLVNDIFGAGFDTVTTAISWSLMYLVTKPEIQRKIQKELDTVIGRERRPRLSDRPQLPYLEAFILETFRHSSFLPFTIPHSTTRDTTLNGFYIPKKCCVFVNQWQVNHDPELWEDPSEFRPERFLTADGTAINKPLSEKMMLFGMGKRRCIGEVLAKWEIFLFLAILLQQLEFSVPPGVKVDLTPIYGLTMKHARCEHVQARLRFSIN
Outline: (§3)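 Cofactor plus test item or vehicle, in triplicate, preincubated 10 min at 37 °C; prewarmed enzyme–substrate mix added and incubated at 37 °C with shaking. Quench: acetonitrile (CYP2C19, CYP3A4) or 0.25 M Tris in 60% methanol (CYP2C9, CYP2D6). Metabolite fluorescence read; % inhibition computed against enzyme controls and enzyme-free blanks.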

[20] = Half life in Sprague-Dawley rat at 30 mg/kg, po by LC-MS/MS analysis; format: ADME, organism-based; conditions: in vivo
MCF7 [21] = assay: Growth inhibition of human MCF7 cells at 10 uM after 48 hrs by MTT assay relative to control; format: functional; conditions: MCF7, 48 h, read-out: GI
Outline: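 Single-concentration primary screen at 10 μM by MTT assay. Cells were NCI-sourced cancer lines grown in appropriate medium at 37 °C, 95% humidity, 5% CO2. Growth inhibition is expressed relative to control.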

[22] = Elimination half life in BALB/c mouse at 1 mg/kg, iv by LC-MS/MS analysis; format: ADME, organism-based; conditions: in vivo, read-out: beta t1/2 (converted)
CDK3/Cyclin E = CDK3/Cyclin E (Homo sapiens, UniProt Q00526); assay: Inhibition of CDK3/cyclin E (unknown origin) after 30 mins in presence of [33P]-gamma-ATP by filter binding assay; format: protein-complex assay
Chain of CDK3/Cyclin E (P24864 whole entry): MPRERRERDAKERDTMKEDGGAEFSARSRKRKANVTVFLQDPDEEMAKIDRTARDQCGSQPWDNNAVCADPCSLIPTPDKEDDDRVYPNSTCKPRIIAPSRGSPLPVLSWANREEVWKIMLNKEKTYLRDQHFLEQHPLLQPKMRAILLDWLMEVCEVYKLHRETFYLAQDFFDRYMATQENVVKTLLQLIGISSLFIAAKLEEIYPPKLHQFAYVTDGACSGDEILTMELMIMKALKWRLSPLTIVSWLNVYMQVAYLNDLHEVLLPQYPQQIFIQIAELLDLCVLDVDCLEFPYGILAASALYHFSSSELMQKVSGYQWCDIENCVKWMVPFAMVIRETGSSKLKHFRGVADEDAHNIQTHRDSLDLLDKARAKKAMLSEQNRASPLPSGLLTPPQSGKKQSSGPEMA
Chain of CDK3/Cyclin E (Q00526 whole entry): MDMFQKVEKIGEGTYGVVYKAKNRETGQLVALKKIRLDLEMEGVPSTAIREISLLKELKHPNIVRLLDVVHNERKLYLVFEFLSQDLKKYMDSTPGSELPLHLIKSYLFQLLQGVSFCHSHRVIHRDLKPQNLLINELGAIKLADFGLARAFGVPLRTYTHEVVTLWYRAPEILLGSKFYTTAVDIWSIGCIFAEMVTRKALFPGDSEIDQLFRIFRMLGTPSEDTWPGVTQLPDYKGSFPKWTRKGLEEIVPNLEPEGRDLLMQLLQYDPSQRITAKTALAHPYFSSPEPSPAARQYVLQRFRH

MIA PaCa-2 [23] = assay: Induction of apoptosis in human MIAPaCa2 cells assessed as formation of apoptotic bodies after 24 hrs by scanning electron microscopy; format: functional, cell-based
Outline: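 Cells exposed to different compound concentrations for 24 h on coverslips, fixed in 2.5% glutaraldehyde in 0.1 M phosphate buffer pH 7.2 (4 °C, 24 h), postfixed in 1% OsO4 4 h, ethanol-dehydrated, critical-point dried with HMDS, gold-coated, imaged at 20 kV.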

PC-3 = assay: Growth inhibition of human PC3 cells after 48 hrs by MTT assay; format: functional; conditions: PC-3, 48 h; outline: as §1
Cytochrome P450 2D6 = Cytochrome P450 2D6 (Homo sapiens, UniProt P10635); assay: Inhibition of human CYP2D6 using fluorogenic substrate preincubated with co-factor for 10 mins followed by enzyme-substrate addition by fluorometric method; format: ADME; outline: as §3
Chain of Cytochrome P450 2D6 (P10635 whole entry): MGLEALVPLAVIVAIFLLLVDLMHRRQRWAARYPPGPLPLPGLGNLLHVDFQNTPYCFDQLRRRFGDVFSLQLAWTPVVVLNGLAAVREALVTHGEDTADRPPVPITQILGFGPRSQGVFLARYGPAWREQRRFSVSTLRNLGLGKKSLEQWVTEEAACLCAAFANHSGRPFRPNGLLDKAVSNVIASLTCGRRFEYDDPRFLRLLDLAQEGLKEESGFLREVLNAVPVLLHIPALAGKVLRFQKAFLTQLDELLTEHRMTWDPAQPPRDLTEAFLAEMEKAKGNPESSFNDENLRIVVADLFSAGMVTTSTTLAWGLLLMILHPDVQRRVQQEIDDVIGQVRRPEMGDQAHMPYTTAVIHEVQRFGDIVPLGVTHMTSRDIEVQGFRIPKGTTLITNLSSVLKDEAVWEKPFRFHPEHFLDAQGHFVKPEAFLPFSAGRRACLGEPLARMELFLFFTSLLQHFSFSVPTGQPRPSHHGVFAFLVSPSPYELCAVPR

[24] = Half life in human hepatocytes at 3 uM after 180 mins by LC-MS/MS analysis; format: ADME, cell-based, Hepatocyte
Mus musculus = assay: Toxicity in CD1 nude mouse xenografted with human HCT116 cells assessed as change in body weight at 25 to 50 mg/kg, po qd administered on day 10 to 25 post tumor inoculation; format: organism-based; conditions: in vivo
Liver [25] = assay: Drug uptake in Sprague-Dawley rat liver at 30 mg/kg, po after 8 hrs; format: ADME, organism-based; conditions: in vivo
[26] = Half life in human liver S9 fraction preincubated for 5 mins followed by NADPH addition measured after 30 mins by LC-MS/MS analysis; format: ADME, tissue-based
Cytochrome P450 2C19 = Cytochrome P450 2C19 (Homo sapiens, UniProt P33261); assay: Inhibition of human CYP2C19 using fluorogenic substrate preincubated with co-factor for 10 mins followed by enzyme-substrate addition by fluorometric method; format: ADME; outline: as §3
Chain of Cytochrome P450 2C19 (P33261 whole entry): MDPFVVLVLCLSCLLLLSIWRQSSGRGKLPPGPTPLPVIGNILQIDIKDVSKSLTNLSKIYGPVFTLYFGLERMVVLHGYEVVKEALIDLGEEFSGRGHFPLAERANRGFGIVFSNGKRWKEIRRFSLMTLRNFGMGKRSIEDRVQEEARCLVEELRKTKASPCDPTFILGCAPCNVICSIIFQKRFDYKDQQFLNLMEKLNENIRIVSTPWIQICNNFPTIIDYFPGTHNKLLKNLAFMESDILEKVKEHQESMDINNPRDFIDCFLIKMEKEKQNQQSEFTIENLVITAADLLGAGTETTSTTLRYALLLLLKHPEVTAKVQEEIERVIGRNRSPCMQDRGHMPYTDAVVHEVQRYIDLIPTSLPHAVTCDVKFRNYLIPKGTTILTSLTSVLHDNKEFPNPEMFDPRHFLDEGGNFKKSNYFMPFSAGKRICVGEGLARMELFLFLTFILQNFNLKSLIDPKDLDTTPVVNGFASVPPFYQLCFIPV

OVCAR-3 = assay: Growth inhibition of human OVCAR3 cells after 48 hrs by MTT assay; format: functional; conditions: OVCAR-3, 48 h; outline: as §1

CN1CC[C@H](c2c(O)cc(O)c3c(=O)cc(/C=C/c4c(Cl)cccc4Cl)oc23)[C@H](O)C1
Tmax [1]: 22.2 min | hepatocyte CLint at 3 µM [2]: 9.2 µL/min/1e6 cells | Cmax [3]: 677 nM | fraction unbound at 5 h, 3 µM [4]: 0.033 | GI50 (MCF7 [5]): 4 µM | inhibition [6]: > 98% | fraction unbound [7]: 0.017 | inhibition [8]: 94% | Kp at 1 h [9]: 4.1 | solubility thermodynamic at 5 h [10]: 2.29 µg/mL (≈ 4.95 µM) | half-life at 3 µM [11]: 326 min | remaining at 24 h, 120 ug/ml [12]: 81% | CLint (Liver [13]): 16 µL/min/mg | Tmax [14]: 1.75 h | half-life at 100 µM [15]: 25 min | Drug uptake (Lung): Active | Tmax [16]: 30 min | half-life at 100 µM [17]: > 30 min | GI50 (A549): 4 µM | GI50 at 48 h [18]: 22 µM | inhibition in vivo at 50 mg/kg (MIA PaCa-2 [19]): 40 to 52% | IC50 (Cytochrome P450 1A2): > 20 µM | half-life [20]: 194 min | inhibition of growth at 10 µM (MCF7 [21]): 80% | half-life [22]: 328 min | IC50 (CDK3/Cyclin E): > 1000 nM | Activity (MIA PaCa-2 [23]): Active | GI50 (PC-3): 3 to 6 µM | IC50 (Cytochrome P450 2D6): > 20 µM | half-life at 3 µM [24]: 726 min | Activity (Mus musculus): Non-Toxic | Drug uptake (Liver [25]): Active | half-life [26]: 72 min | IC50 (Cytochrome P450 2C19): > 20 µM | GI50 (OVCAR-3): 8 µM
